Data as given in EPA's CvTdb concentration-time database.

Columns and labels:
[1] = test system: Rat; experiment: concentration in liver after dosing; conditions: 6 h; dosed: Fluorotelomer alcohol 8+2; 24 mg/kg; oral; Male; Harlan Sprague Dawley
[2] = test system: Rat; experiment: concentration in plasma after dosing; conditions: dosed: Fluorotelomer alcohol 8+2, 24 mg/kg, oral, Male, Harlan Sprague Dawley
[3] = test system: Rat; experiment: concentration in liver after dosing; conditions: 3 h; dosed: Fluorotelomer alcohol 8+2; 24 mg/kg; oral; Male; Harlan Sprague Dawley
[4] = test system: Rat; experiment: concentration in plasma after dosing; conditions: dosed: Wyeth-14643, 2.0 mg/kg, oral, Male, Sprague-Dawley
[5] = test system: Rat; experiment: concentration in plasma after dosing; conditions: 3 h; dosed: Wyeth-14643; 1.0 mg/kg; oral; Male; Sprague-Dawley
[6] = test system: Rat; experiment: concentration in plasma after dosing; conditions: dosed: Wyeth-14643, 5.0 mg/kg, oral, Male, Sprague-Dawley
[7] = test system: Rat; experiment: concentration in plasma after dosing; conditions: 0.25 h; dosed: Di-n-butyl phthalate; 100 mg/kg; oral; Male; Sprague-Dawley
[8] = test system: human; experiment: concentration in plasma after dosing; negative times count back from the end of exposure; conditions: dosed: trichloroethylene, 100 ppm, inhalation, duration: 4 hr, person
How it was run: (§1)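 Sampling and analytical methods are those of each source and frequently went unreported. The concentration-versus-time and amount-versus-time points were compiled from published in vivo toxicokinetic studies and two structured collections. Most were digitised from plot screenshots with WebPlotDigitizer, with others copied from tables, in the reported units.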

[9] = test system: human; experiment: as above; conditions: dosed: trichloroethylene, 100 ppm, inhalation, duration: 4 hr, person; remark: listed apart in the source
How it was run: as §1

[10] = test system: human; experiment: concentration in urine after dosing; conditions: dosed: trichloroethylene, inhalation, duration: 2 hr - 20 min
How it was run: as §1

[11] = test system: Rat; experiment: concentration in liver after dosing; conditions: 3360 h; dosed: Perfluorodecanoic acid; 10 mg/kg; oral; Female; Harlan Sprague Dawley
[12] = test system: Rat; experiment: concentration in plasma after dosing; conditions: 2 h; dosed: Thiodiglycolic Acid; 20 mg/kg; iv; Male; Harlan Sprague Dawley
[13] = test system: Rat; experiment: concentration in plasma after dosing; conditions: 1 h; dosed: Thiodiglycolic Acid; 20 mg/kg; iv; Male; Harlan Sprague Dawley
[14] = test system: Rat; experiment: concentration in thymus after dosing; conditions: 3 h; dosed: Thiodiglycolic Acid; 20 mg/kg; iv; Male; Harlan Sprague Dawley
[15] = test system: Rat; experiment: concentration in liver after dosing; conditions: 10 min; dosed: Thiodiglycolic Acid; 20 mg/kg; iv; Female; Harlan Sprague Dawley
[16] = test system: Rat; experiment: concentration in liver after dosing; conditions: 8 h; dosed: Thiodiglycolic Acid; 20 mg/kg; iv; Female; Harlan Sprague Dawley
[17] = test system: Rat; experiment: concentration in thymus after dosing; conditions: 10 min; dosed: Thiodiglycolic Acid; 20 mg/kg; iv; Male; F344
[18] = test system: Rat; experiment: concentration in thymus after dosing; conditions: 6.667 h; dosed: Thiodiglycolic Acid; 20 mg/kg; iv; Female; Harlan Sprague Dawley
[19] = test system: Rat; experiment: concentration in thymus after dosing; conditions: 8 h; dosed: Thiodiglycolic Acid; 20 mg/kg; iv; Female; Harlan Sprague Dawley
[20] = test system: Rat; experiment: concentration in liver after dosing; conditions: 40 min; dosed: Thiodiglycolic Acid; 20 mg/kg; iv; Female; Harlan Sprague Dawley
[21] = test system: Rat; experiment: concentration in plasma after dosing; conditions: 22 h; dosed: Primidone; 80 mg/kg; oral; Male; F344
[22] = test system: Rat; experiment: concentration in plasma after dosing; conditions: 3 h; dosed: Primidone; 130 mg/kg; oral; Male; Harlan Sprague Dawley
[23] = test system: Rat; experiment: concentration in heart after dosing; conditions: 20 min; dosed: Bis 2-Chloroethoxy Methane; 20 mg/kg; iv; Male; F344
[24] = test system: Rat; experiment: concentration in liver after dosing; conditions: 20 min; dosed: Bis 2-Chloroethoxy Methane; 20 mg/kg; iv; Male; F344
[25] = test system: Rat; experiment: concentration in heart after dosing; conditions: 4 h; dosed: Bis 2-Chloroethoxy Methane; 20 mg/kg; iv; Male; F344
[26] = test system: Rat; experiment: concentration in heart after dosing; conditions: 4 h; dosed: Bis 2-Chloroethoxy Methane; 20 mg/kg; iv; Female; F344
[27] = test system: Rat; experiment: concentration in thymus after dosing; conditions: 10 min; dosed: Bis 2-Chloroethoxy Methane; 20 mg/kg; iv; Female; F344
[28] = test system: Rat; experiment: concentration in plasma after dosing; conditions: 2 h; dosed: Bis 2-Chloroethoxy Methane; 20 mg/kg; iv; Male; F344
[29] = test system: Rat; experiment: concentration in heart after dosing; conditions: 3 h; dosed: Bis 2-Chloroethoxy Methane; 20 mg/kg; iv; Female; F344

OCCC(F)(F)C(F)(F)C(F)(F)C(F)(F)C(F)(F)C(F)(F)C(F)(F)C(F)(F)F [Fluorotelomer alcohol 8+2]
Conditions | concentration in liver [ng/g]
[1] | 1250
[3] | 3080

[2]
Conditions | concentration in plasma [ng/mL]
5 min | 8.46
9 h | 44.8

Cc1cccc(Nc2cc(Cl)nc(SCC(=O)O)n2)c1C
concentration in plasma [ng/mL]
Conditions | 0.25 h | 4 h | 5 min | 8 h
[4] | 912 | 257 | – | –
[6] | – | – | 1330 | 155

Conditions | concentration in plasma [ng/mL]
[5] | 180

CCCCOC(=O)c1ccccc1C(=O)O [Mono-n-butyl phthalate]
Conditions | concentration in plasma [ng/mL]
[7] | 31700

O=C(O)C(Cl)Cl [dichloroacetic acid]
concentration in plasma [ng/mL]
Conditions | [8] | [9]
0 h | 6 | –
0.25 h | 9 | 5
0.5 h | 13 | –
1 h | 12 | –
2 h | 11 | –
4 h | 5 | 7
8 h | 5 | –
12 h | 4 | –
14 h | 4 | –
18 h | 5 | –
41 h | 6 | –
65 h | 4 | –

concentration in plasma [ng/mL], during exposure
Conditions | -3.948 h | -3.48 h | -3 h | -2 h | -1 h
[8] | – | 80 | 8 | 7 | 7
[9] | 4 | – | 4 | 4 | 4

O=C(O)C(Cl)(Cl)Cl [trichloroacetic acid]
concentration in urine [mg/kg], [10]
Conditions | 2.667 h | 6.667 h | 10.67 h | 19.67 h
1348 mg | 6.6 | 14.2 | 15.6 | 21.1
1681 mg | 4.3 | 10.6 | 22.2 | 24.9
3907 mg | 3 | 14.2 | 22.9 | 26.7

O=C(O)C(F)(F)C(F)(F)C(F)(F)C(F)(F)C(F)(F)C(F)(F)C(F)(F)C(F)(F)C(F)(F)F [Perfluorodecanoic acid]
Conditions | concentration in liver [ng/g]
[11] | 6380

O=C(O)CSCC(=O)O [Thiodiglycolic Acid]
Conditions | concentration in liver [ng/g] | concentration in plasma [ng/mL] | concentration in thymus [ng/g]
[12] | – | 790 | –
[13] | – | 1580 | –
[14] | – | – | 1430
[15] | 10200 | – | –
[16] | 737 | – | –
[17] | – | – | 9340
[18] | – | – | 329
[19] | – | – | 395
[20] | 10000 | – | –

CCC1(c2ccccc2)C(=O)NC(=O)NC1=O [Phenobarbital]
Conditions | concentration in plasma [ng/mL]
[21] | 2870
[22] | 1210

ClCCOCOCCCl [Bis 2-Chloroethoxy Methane]
Conditions | concentration in heart [ng/g] | concentration in liver [ng/g] | concentration in plasma [ng/mL] | concentration in thymus [ng/g]
[23] | 6660 | – | – | –
[24] | – | 3030 | – | –
[25] | 83.9 | – | – | –
[26] | 55.5 | – | – | –
[27] | – | – | – | 44200
[28] | – | – | 282 | –
[29] | 124 | – | – | –
